Series [1] is described as follows: Aqueous solubility of the compound at pH 6.9. The following applies: buffer. The class given is physicochemical.
The subject of series [2] is Rattus norvegicus. Description: Tmax in Sprague-Dawley rat assessed as 4-(3,3-Dimethyl-butyrylamino)-3,5-difluoro-N-thiazol-2-yl-benzamide level at 15 mg/kg, po. As to conditions: in vivo. On the set-up: dose 15 mg/kg, route oral. The class given is ADME, organism-based. The method in brief:
(§1)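 Prodrugs dosed po in aqueous 10% hydroxypropyl β-cyclodextrin (2 mL/kg) to rats; doses expressed as parent-drug equivalents; n = 3. Six tail-vein blood samples (~100 μL) taken between 5 and 420 min. Parent drug in plasma measured by HTLC-MS/MS. Profiles fitted with a one-compartment model; AUC extrapolated to infinity.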

Series [3] concerns Rattus norvegicus. Description: AUC in Sprague-Dawley rat assessed as 4-(3,3-Dimethyl-butyrylamino)-3,5-difluoro-N-thiazol-2-yl-benzamide level at 15 mg/kg, po. The following applies: in vivo. On the set-up: dose 15 mg/kg, route oral. The class given is ADME, organism-based, Plasma. In short, it runs like this:
as §1

The test system of series [4] is Rattus norvegicus. Kind of series: Cmax in Sprague-Dawley rat assessed as 4-(3,3-Dimethyl-butyrylamino)-3,5-difluoro-N-thiazol-2-yl-benzamide level at 1.5 mg/kg, po. The class given is ADME, organism-based. Details: dose 1.5 mg/kg, route oral. The following applies: in vivo. In short, it runs like this: as §1
Series [5] concerns Rattus norvegicus. Description: Oral bioavailability in Sprague-Dawley rat assessed as 4-(3,3-Dimethyl-butyrylamino)-3,5-difluoro-N-thiazol-2-yl-benzamide level at 15 mg/kg. The class given is ADME, organism-based. As to conditions: in vivo. In short, it runs like this: as §1
The nature of series [6]: Chemical stability of the compound assessed as half life. The class given is physicochemical. The method in brief:
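Prodrug was dissolved in water, filtered, and diluted to approximately 0.05 mg/mL in buffers of different pH. Sealed vials were stored at 50 C to accelerate hydrolysis. Samples were diluted 1:1 with acetonitrile and analysed by HPLC for prodrug and hydrolysis products.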

Series [7] deals with Rattus norvegicus. Description: Tmax in Sprague-Dawley rat assessed as 4-(3,3-Dimethyl-butyrylamino)-3,5-difluoro-N-thiazol-2-yl-benzamide level at 1.5 mg/kg, po. The class given is ADME, organism-based. On the set-up: dose 1.5 mg/kg, route oral. As to conditions: in vivo. The method in brief: as §1
The subject of series [8] is Rattus norvegicus. Description: Oral bioavailability in Sprague-Dawley rat assessed as 4-(3,3-Dimethyl-butyrylamino)-3,5-difluoro-N-thiazol-2-yl-benzamide level at 1.5 mg/kg. The class given is ADME, organism-based. The following applies: in vivo. In short, it runs like this: as §1
Series [9] concerns Rattus norvegicus. Description: Cmax in Sprague-Dawley rat assessed as 4-(3,3-Dimethyl-butyrylamino)-3,5-difluoro-N-thiazol-2-yl-benzamide level at 15 mg/kg, po. The class given is ADME, organism-based. Details: dose 15 mg/kg, route oral. As to conditions: in vivo. In short, it runs like this:
as §1

Series [10] has as its system Rattus norvegicus. Kind of series: Cmax in Sprague-Dawley rat assessed as 4-(3,3-Dimethyl-butyrylamino)-3,5-difluoro-N-thiazol-2-yl-benzamide level at 1.4 mg/kg, po. The class given is ADME, organism-based. On the set-up: dose 1.4 mg/kg, route oral. The following applies: in vivo. The method in brief:
as §1

A short description of series [11]: Aqueous solubility of the compound at pH 4. As to conditions: water. The class given is physicochemical.
Series [12] deals with Rattus norvegicus. Description: Tmax in Sprague-Dawley rat assessed as 4-(3,3-Dimethyl-butyrylamino)-3,5-difluoro-N-thiazol-2-yl-benzamide level at 1.4 mg/kg, po. The class given is ADME, organism-based. On the set-up: dose 1.4 mg/kg, route oral. As to conditions: in vivo. In short, it runs like this:
as §1

The test system of series [13] is Rattus norvegicus. Kind of series: Oral bioavailability in Sprague-Dawley rat assessed as 4-(3,3-Dimethyl-butyrylamino)-3,5-difluoro-N-thiazol-2-yl-benzamide level at 1.4 mg/kg. The class given is ADME, organism-based. As to conditions: in vivo. The method in brief:
as §1

≈ marks a conversion by molar mass, not a printed value.

What is called solubility is the dissolved amount per volume that the medium holds. As a reminder, the Tmax is the time at which the peak concentration occurs. By AUC is commonly meant concentration integrated over time. In general, Cmax refers to the peak of the concentration-time curve. Usually half-life stands for the time in which the quantity being followed falls by half. Turning to `CC(C)(C)CC(=O)Nc1c(F)cc(C(=O)/N=c2\sccn2COP(=O)(O)O)cc1F`, in [1], the solubility was 8.6 mg/mL (≈ 18.6 mM). Moreover, the Tmax with Rattus norvegicus [2] was found to be 24 min; in the series with Rattus norvegicus [7], 30 min. The AUC with Rattus norvegicus [3] was 35000 ng·h/mL. Further, the Cmax in the series with Rattus norvegicus [4] was found to be 869 ng/mL; in the series with Rattus norvegicus [9], 6413 ng/mL. Further, the F is 66% in the series on Rattus norvegicus [5] and 55% in the series with Rattus norvegicus [8]. Further, the half-life in series [6] is more than 96000 min.

`CC[C@H](C)[C@H](N)C(=O)OCn1ccs/c1=N\C(=O)c1cc(F)c(NC(=O)CC(C)(C)C)c(F)c1`: the Cmax in the series on Rattus norvegicus [10] was 381 ng/mL. This compound also displayed a solubility in [11] of 19.4 mg/mL (≈ 39.1 mM). Also, the half-life in series [6] is 24 min. Also, in the series with Rattus norvegicus [12], the time of peak concentration (Tmax) is 54 min. In addition, in the series with Rattus norvegicus [13], the F is on record as 31%.

(Values after ChEMBL document CHEMBL1671809, “Discovery of phosphoric acid mono-{2-[(E/Z)-4-(3,3-dimethyl-butyrylamino)-3,5-difluoro-benzoylimino]-thiazol-3-ylmethyl} ester (Lu AA47070): a phosphonooxymethylene prodrug of a potent and selective hA(2A) receptor antagonist” (J Med Chem, 2011).)
